The record followed here is ChEMBL document CHEMBL1151925, “Design and synthesis of enediyne-peptide conjugates and their inhibiting activity against chymotrypsin” (Bioorg Med Chem, 2009).

Active and inactive are the calls of the source. No cut-off for these calls is given here.

Experiment [1] can be described thus: Inhibition of alpha-chymotrypsin assessed as decrease in proteolysis of BSA at 4.6 uM to 7.7 uM by Lowry method. A digest of the protocol: (§1)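 BSA (1 mg/ml stock) in 0.01 M phosphate buffer digested with chymotrypsin (1 mg/ml solution) at 38 °C for a set time, free enzyme or enzyme preincubated with inhibitor at three concentrations. Undigested BSA precipitated with 4% trichloroacetic acid and removed by centrifugation. Hydrolysed products in the supernatant quantified by Lowry method and compared with the uninhibited control.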

Experiment [2] can be described thus: Inhibition of alpha-chymotrypsin assessed as decrease in proteolysis of BSA at 1 mg/ml after 60 mins by SDS-PAGE. A digest of the protocol: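 Chymotrypsin digestion of BSA (1 mg/ml stock) in 0.01 M phosphate buffer at 38 °C, with free enzyme or enzyme preincubated with inhibitor. Digestion fragments resolved by SDS–PAGE with Coomassie Brilliant Blue staining. Loss of the intact BSA band and appearance of hydrolysed fragments were scored.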

A short description of experiment [3]: Inhibition of alpha-chymotrypsin by Lineweaver-Burke plot analysis. A digest of the protocol: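 Chymotrypsin kinetics followed by UV-vis using N-benzoyl tyrosine ethyl ester substrate at 169–340 µM in 80 mM Tris HCl, pH 7.8, with CaCl2. Inhibitor varied across several concentrations. Reciprocal initial rate plotted against reciprocal substrate concentration (Lineweaver–Burk) to assign inhibition type and derive Ki.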

Experiment [4] can be described thus: Inhibition of alpha-chymotrypsin assessed as decrease in proteolysis of BSA at 93 uM to 372 uM by Lowry method. A digest of the protocol:
as §1

Experiment [5] can be described thus: Inhibition of alpha-chymotrypsin assessed as decrease in proteolysis of BSA at 80 uM to 320 uM by Lowry method. A digest of the protocol: as §1
Experiment [6] can be described thus: Inhibition of alpha-chymotrypsin assessed as decrease in proteolysis of BSA at 10.23 uM to 40.9 uM by Lowry method. A digest of the protocol: as §1
Experiment [7] can be described thus: Inhibition of alpha-chymotrypsin assessed as decrease in proteolysis of BSA at 5.9 uM to 35 uM by Lowry method. A digest of the protocol: as §1
Experiment [8] is described as follows: Inhibition of alpha-chymotrypsin assessed as decrease in proteolysis of BSA at 8.5 uM to 34 uM by Lowry method. A digest of the protocol: as §1

As a reminder, the Ki is the equilibrium dissociation constant of an inhibitor or competing ligand from its target. The low end stands for tighter binding, the high end for weaker binding. As to `CC(C)(C)OC(=O)N[C@@H](Cc1ccccc1)C(=O)N1CC#Cc2ccccc2C#CCC1`, the result in experiment [1] and in experiment [2] was Active. In experiment [3], this molecule had an inhibition constant Ki of 3 µM.

Regarding `CC(C)(C)OC(=O)N[C@@H](Cc1ccccc1)C(=O)OCC(=O)N1CCCCC1`, the outcome in experiment [2] and in experiment [4] was inactive.

For the molecule `CC(C)(C)OC(=O)N[C@@H](Cc1ccccc1)C(=O)N1CCc2ccccc2C1`, the outcome in experiment [2] and in experiment [5] was inactive.

For the molecule `CC(C)(C)OC(=O)N[C@@H](Cc1ccccc1)C(=O)OCC(=O)N1CC#C/C=C\C#CCC1`, the result in experiment [6] and in experiment [2] was Active.

As for `CC(C)(C)OC(=O)N[C@@H](Cc1ccccc1)C(=O)OCC(=O)N1CC#Cc2ccccc2C#CCC1`, the outcome in experiment [2] and in experiment [7] was Active. This molecule also registered a Ki in experiment [3] of 30 µM.

With `C[C@H](NC(=O)OC(C)(C)C)C(=O)N[C@@H](Cc1ccccc1)C(=O)NCCC#Cc1ccccc1C#CC=O`, the outcome in experiment [8] and in experiment [2] was Active. In experiment [3], affinity was put at a Ki of 12 µM.
